Laboratory results: paper PMC6923801 (Journal of medicinal chemistry, 2019)

Columns and labels:
[1] = molecular target: human GPR68 (Homo sapiens, UniProt Q15743); test: GloSensor cAMP assay, proton-mediated Gs-cAMP production at human GPR68; type: cell-based; conditions: for Log (α): affinity cooperativity; for Log (α) / Log (β): human GPR68, HEK293T, Gs-cAMP; for Log (α) / −Log (KB) / Log (αβ/KB) / Log (β): mean ± SEM; for −Log (KB): allosteric binding affinity from functional assay; for −Log (KB) / Log (αβ/KB) / Δ / fold increased allosteric activity (log(αβ/KB)) compared to 1: human GPR68; for Log (αβ/KB): allosteric index; for Δ: difference of Log(αβ/KB) from that of 1; for Log (β): efficacy cooperativity; for PAM activity at GPR68: inactive analogues
In short: (§1)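 HEK293T cells were transiently transfected with receptor and GloSensor cAMP plasmids, overnight (16–20 h). Cells were plated on poly-L-Lys in DMEM + 1% dFBS for 6–24 h, then loaded with 3.5 mM luciferin (HBSS, 20 mM TAPS, pH 8.40) for 1 h at 37 °C. Drug was applied in Ca/Mg-free HBSS pH buffers (MES 5.60–6.70, HEPES 6.80–8.20, TAPS 8.30–8.60) with 10 μM Ro 20-1724. Luminescence was read at 20–30 min.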

[2] = tested on: human GPCRome (318 GPCRs); test: PRESTO-Tango GPCRome off-target agonist screen; type: cell-based; conditions: 1 μM
In short: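 HTLA cells were plated in DMEM + 2% dFBS overnight, then transfected overnight with receptor Tango constructs (15 ng/well) by in-plate PEI. Test compound was added without medium change and left overnight. Bright-Glo luminescence was read after 20 min at room temperature and expressed as fold of basal, using quadruplicate basal and sample wells. Controls were D2 with 100 nM quinpirole and untransfected cells.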

[3] = tested on: 48 common GPCRs, ion channels, and transporters; test: Radioligand binding panel of 48 common drug targets
In short: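 Binding profiling was done by the NIMH PDSP. Targets were first tested at 10 μM in quadruplicate. pKi values were determined for targets with ≥50% inhibition, from at least three independent assays, each in triplicate.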

[4] = molecular target: mouse GPR68 (Mus musculus, UniProt Q8BFQ3); test: GloSensor cAMP assay at mouse GPR68; type: cell-based; conditions: for Δ: difference of Log(αβ/KB) at mouse GPR68 from the corresponding values at human GPR68
In short: as §1

[5] = molecular target: GPR4 (Homo sapiens, UniProt P46093); test: GloSensor cAMP assay at GPR4; type: cell-based; conditions: proton concentration-response with increasing modulator
In short: as §1

[6] = molecular target: GPR65 (Homo sapiens, UniProt Q8IYL9); test: GloSensor cAMP assay at GPR65; type: cell-based; conditions: proton concentration-response with increasing modulator
In short: as §1

[7] = molecular target: A2A receptors (Homo sapiens, UniProt P29274); test: Functional assay at A2A receptors; type: cell-based
[8] = molecular target: 5-HT2B receptors (Homo sapiens, UniProt P41595); test: Calcium release functional assay at 5-HT2B receptors; type: cell-based
In short: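 HEK293 cells stably expressing 5-HT2B were plated in DMEM with 1% dFBS overnight (16–20 h). They were loaded with Fluo-4 Direct dye for 1 h at 37 °C in HBSS with 20 mM HEPES and 2.5 mM probenecid, pH 7.40. Drug dilutions contained 1 mg/mL BSA and 0.1 mg/mL ascorbic acid. Fluorescence was read 1/s for 2 min, with 10 s baseline. Read-out was peak fold of basal within the first minute.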

[9] = molecular target: atypical chemokine receptor 3 (ACKR3) (Homo sapiens, UniProt P25106); test: Tango arrestin recruitment concentration response, ACKR3; type: cell-based
In short: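 HTLA cells were transfected overnight with receptor DNA in DMEM + 10% FBS, then plated on poly-L-Lys in DMEM + 1% dFBS. Test compound was added 6 h later and incubated overnight (16–20 h). After removal of medium, Bright-Glo reagent was added and luminescence counted.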

human GPR68, sequence (Q15743 whole entry): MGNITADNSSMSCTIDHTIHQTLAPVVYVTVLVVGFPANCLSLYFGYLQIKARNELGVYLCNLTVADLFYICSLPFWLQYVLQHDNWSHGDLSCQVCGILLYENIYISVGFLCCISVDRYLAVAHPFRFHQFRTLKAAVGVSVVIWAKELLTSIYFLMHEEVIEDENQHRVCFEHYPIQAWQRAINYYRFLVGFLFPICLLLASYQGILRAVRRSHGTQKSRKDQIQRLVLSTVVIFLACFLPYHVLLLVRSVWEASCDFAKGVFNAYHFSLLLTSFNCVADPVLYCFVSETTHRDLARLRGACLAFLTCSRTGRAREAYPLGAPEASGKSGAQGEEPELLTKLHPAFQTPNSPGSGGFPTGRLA
GPR4, sequence (P46093 whole entry): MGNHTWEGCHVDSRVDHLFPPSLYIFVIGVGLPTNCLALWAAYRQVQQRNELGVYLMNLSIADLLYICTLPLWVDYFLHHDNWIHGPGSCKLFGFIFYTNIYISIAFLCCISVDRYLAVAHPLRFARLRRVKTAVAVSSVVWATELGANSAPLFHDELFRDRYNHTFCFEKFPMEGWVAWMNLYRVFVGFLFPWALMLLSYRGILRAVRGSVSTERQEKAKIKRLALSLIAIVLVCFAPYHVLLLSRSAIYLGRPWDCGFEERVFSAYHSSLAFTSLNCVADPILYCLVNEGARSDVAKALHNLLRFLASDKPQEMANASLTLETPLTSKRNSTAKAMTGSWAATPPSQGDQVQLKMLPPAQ
GPR65, sequence (Q8IYL9 whole entry): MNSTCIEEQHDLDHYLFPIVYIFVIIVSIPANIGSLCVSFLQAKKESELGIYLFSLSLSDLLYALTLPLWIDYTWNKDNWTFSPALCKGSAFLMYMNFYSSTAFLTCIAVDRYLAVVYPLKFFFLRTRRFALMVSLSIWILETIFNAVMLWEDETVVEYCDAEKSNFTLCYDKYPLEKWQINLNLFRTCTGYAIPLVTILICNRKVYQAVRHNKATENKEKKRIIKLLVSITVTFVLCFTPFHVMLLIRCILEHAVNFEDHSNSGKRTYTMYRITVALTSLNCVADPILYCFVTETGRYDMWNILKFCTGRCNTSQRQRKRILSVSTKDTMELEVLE
mouse GPR68, sequence (Q8BFQ3 whole entry): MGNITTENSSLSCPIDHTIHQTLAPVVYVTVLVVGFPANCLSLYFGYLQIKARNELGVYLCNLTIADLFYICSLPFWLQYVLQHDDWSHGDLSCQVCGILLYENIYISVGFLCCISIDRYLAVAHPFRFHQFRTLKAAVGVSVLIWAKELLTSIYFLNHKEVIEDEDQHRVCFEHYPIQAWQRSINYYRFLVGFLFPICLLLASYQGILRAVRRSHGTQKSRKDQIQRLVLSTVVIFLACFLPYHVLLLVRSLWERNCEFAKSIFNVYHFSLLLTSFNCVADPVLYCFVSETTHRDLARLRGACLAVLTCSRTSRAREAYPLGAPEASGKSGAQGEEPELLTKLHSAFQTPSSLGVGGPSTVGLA
A2A receptors, sequence (P29274 whole entry): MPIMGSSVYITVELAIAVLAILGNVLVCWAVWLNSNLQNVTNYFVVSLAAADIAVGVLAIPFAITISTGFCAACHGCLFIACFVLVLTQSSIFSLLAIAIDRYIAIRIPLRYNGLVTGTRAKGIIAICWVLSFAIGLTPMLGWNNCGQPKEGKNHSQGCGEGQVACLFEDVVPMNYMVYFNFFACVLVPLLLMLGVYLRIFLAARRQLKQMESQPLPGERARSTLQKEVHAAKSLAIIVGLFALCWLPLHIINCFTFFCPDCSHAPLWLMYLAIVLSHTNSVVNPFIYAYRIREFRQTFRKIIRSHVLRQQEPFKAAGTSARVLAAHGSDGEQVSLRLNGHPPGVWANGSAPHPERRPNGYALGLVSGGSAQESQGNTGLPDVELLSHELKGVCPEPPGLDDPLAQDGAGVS
5-HT2B receptors, sequence (P41595 whole entry): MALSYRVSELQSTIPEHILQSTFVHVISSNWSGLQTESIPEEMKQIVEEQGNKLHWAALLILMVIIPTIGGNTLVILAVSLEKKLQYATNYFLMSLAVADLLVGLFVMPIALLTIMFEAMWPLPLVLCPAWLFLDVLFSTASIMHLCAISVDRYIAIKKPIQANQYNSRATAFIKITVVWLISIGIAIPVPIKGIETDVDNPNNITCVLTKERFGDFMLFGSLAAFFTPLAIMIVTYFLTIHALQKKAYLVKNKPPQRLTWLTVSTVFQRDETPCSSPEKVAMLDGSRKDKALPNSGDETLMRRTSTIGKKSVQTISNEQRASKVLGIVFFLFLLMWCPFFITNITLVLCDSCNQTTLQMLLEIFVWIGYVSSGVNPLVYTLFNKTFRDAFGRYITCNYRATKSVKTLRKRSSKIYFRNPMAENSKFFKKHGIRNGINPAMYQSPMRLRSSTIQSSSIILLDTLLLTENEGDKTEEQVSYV
atypical chemokine receptor 3 (ACKR3), sequence (P25106 whole entry): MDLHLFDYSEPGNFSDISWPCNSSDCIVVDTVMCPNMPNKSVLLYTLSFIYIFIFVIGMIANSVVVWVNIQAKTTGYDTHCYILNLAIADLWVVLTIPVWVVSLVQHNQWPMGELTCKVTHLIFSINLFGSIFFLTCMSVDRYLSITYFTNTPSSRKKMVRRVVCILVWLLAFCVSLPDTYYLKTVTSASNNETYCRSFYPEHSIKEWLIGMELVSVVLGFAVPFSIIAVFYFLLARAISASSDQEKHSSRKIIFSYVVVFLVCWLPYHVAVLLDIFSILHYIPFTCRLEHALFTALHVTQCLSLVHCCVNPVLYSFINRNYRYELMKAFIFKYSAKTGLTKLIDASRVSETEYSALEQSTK

Row | SMILES | Δ [1] | Kb [1] [µM] | other results
1 | CC(=O)c1cccc(-c2nc(N)nc(NCc3ccccc3)n2)c1 [Compound 21, 1-(3-(4-Amino-6-(benzylamino)-1,3,5-triazin-2-yl)phenyl)ethan-1-one] | Inactive | – | Log (α) [1]: Inactive; −Log (KB) [1]: Inactive; Log (αβ/KB) [1]: Inactive; Log (β) [1]: Inactive; PAM activity at GPR68 [1]: do not show PAM activity; off-target agonist activity at human GPCRome [2]: no off-target agonist activity; binding affinity to common drug targets [3]: minimal binding affinities
2 | Nc1nc(NCCCCc2ccccc2)nc(-c2ccccc2CO)n1 [Compound 63] | 1.04 | 3.02 | Kb [4]: 12.3 µM
3 | Nc1nc(NCc2ccccc2)nc(-c2cccc(CO)c2)n1 [Compound 20] | Inactive | – | Log (α) [1]: Inactive; −Log (KB) [1]: Inactive; Log (αβ/KB) [1]: Inactive; Log (β) [1]: Inactive; PAM activity at GPR68 [1]: do not show PAM activity; PAM activity at GPR4 [5]: do not show PAM activity; PAM activity at GPR65 [6]: do not show PAM activity
4 | CCOc1ccc(CNc2nc(N)nc(-c3ccccc3CO)n2)cc1 [Compound 56, (2-(4-Amino-6-((4-ethoxybenzyl)amino)-1,3,5-triazin-2-yl)-phenyl)methanol] | 0.26 | 17 | –
5 | CC(C)Oc1ccc(CNc2nc(N)nc(-c3ccccc3CO)n2)cc1 [Compound 57, (2-(4-Amino-6-((4-isopropoxybenzyl)amino)-1,3,5-triazin-2-yl)-phenyl)methanol] | 0.38 | 10.2 | –
6 | Cc1ccc(CNc2nc(N)nc(-c3ccccc3CO)n2)cc1 [Compound 52, (2-(4-Amino-6-((4-methylbenzyl)amino)-1,3,5-triazin-2-yl)-phenyl)methanol] | 0.29 | 41.7 | –
7 | Nc1nc(NCc2cccc(F)c2)nc(-c2ccccc2CO)n1 [Compound 42, (2-(4-Amino-6-((3-fluorobenzyl)amino)-1,3,5-triazin-2-yl)-phenyl)methanol] | 0.24 | 30.2 | –
8 | Nc1nc(NCCc2ccccc2)nc(-c2c(F)cccc2CO)n1 [Compound 72, (2-(4-Amino-6-(phenethylamino)-1,3,5-triazin-2-yl)-3-fluorophenyl)methanol] | 0.82 | 9.12 | –
9 | Nc1nc(NCc2ccc(F)cc2)nc(-c2ccccc2CO)n1 [Compound 43, (2-(4-Amino-6-((4-fluorobenzyl)amino)-1,3,5-triazin-2-yl)-phenyl)methanol] | 0.11 | 107 | –
10 | Nc1nc(NCc2ccccc2)nc(-c2c(F)cccc2CO)n1 [Compound 25, (2-(4-Amino-6-(benzylamino)-1,3,5-triazin-2-yl)-3-fluorophenyl)-methanol] | −0.12 | 204 | –
11 | COc1cccc(CO)c1-c1nc(N)nc(NCc2ccccc2)n1 [Compound 32, (2-(4-Amino-6-(benzylamino)-1,3,5-triazin-2-yl)-3-methoxyphenyl)methanol] | Weak PAM | – | Log (α) [1]: Weak PAM; −Log (KB) [1]: Weak PAM; Log (αβ/KB) [1]: Weak PAM; Log (β) [1]: Weak PAM
12 | Nc1nc(NCc2ccccc2F)nc(-c2ccccc2CO)n1 [Compound 41, (2-(4-Amino-6-((2-fluorobenzyl)amino)-1,3,5-triazin-2-yl)-phenyl)methanol] | 0.25 | 53.7 | –
13 | Nc1nc(NCCCc2ccccc2)nc(-c2ccccc2CO)n1 [Compound 62] | 0.80 | 6.03 | –
14 | Nc1nc(NCc2ccccc2F)nc(-c2c(F)cccc2CO)n1 [Compound 67, (2-(4-Amino-6-((2-fluorobenzyl)amino)-1,3,5-triazin-2-yl)-3-fluorophenyl)methanol] | – | 60.3 | –
15 | Cc1cccc(CNc2nc(N)nc(-c3c(F)cccc3CO)n2)c1 [Compound 69, (2-(4-Amino-6-((3-methylbenzyl)amino)-1,3,5-triazin-2-yl)-3-fluorophenyl)methanol] | 0.11 | 36.3 | –

Now from value to molecule, other results behind:

Row | Δ [1] | Kb [1] [µM] | SMILES | other results
16 | 0.80 | 6.03 | Nc1nc(NCc2ccc(Cl)cc2)nc(-c2ccccc2CO)n1 [Compound 46, (2-(4-Amino-6-((4-chlorobenzyl)amino)-1,3,5-triazin-2-yl)-phenyl)methanol] | fold increased allosteric activity (log(αβ/KB)) compared to 1 [1]: 6 fold; Kb [4]: 50.1 µM; Δ [4]: −0.43; PAM activity at GPR4 [5]: no effect or weak activity only at high concentrations; PAM activity at GPR65 [6]: no effect or weak activity only at high concentrations; EC50 [7]: 1.7 µM; agonist activity at A2A receptors [7]: no agonist activity; off-target agonist activity at human GPCRome [2]: no agonist activity
17 | 0.56 | 25.7 | Nc1nc(NCCc2ccc(Oc3ccccc3)cc2)nc(-c2cc(Cl)ccc2CO)n1 [Compound 81, (2-(4-Amino-6-((4-phenoxyphenethyl)amino)-1,3,5-triazin-2-yl)-4-chlorophenyl)methanol] | –
18 | 1.07 | 4.47 | Nc1nc(NCCCc2ccccc2)nc(-c2cc(Cl)ccc2CO)n1 [Compound 78, (2-(4-Amino-6-((3-phenylpropyl)amino)-1,3,5-triazin-2-yl)-4-chlorophenyl)methanol] | fold increased allosteric activity (log(αβ/KB)) compared to 1 [1]: approximately 10 fold; Kb [4]: 13.8 µM; Δ [4]: −0.40; PAM activity at GPR4 [5]: no effect or weak activity only at high concentrations; PAM activity at GPR65 [6]: no effect or weak activity only at high concentrations; agonist activity at 5-HT2B receptors [8]: no agonist activity; off-target agonist activity at human GPCRome [2]: agonist activity at an atypical chemokine receptor 3 (ACKR3); agonist type at ACKR3 [9]: full agonist activities
19 | 0.47 | 20 | Nc1nc(NCc2ccc(Oc3ccccc3)cc2)nc(-c2cc(Cl)ccc2CO)n1 [Compound 80, (2-(4-Amino-6-((4-phenoxybenzyl)amino)-1,3,5-triazin-2-yl)-4-chlorophenyl)methanol] | –
20 | 0.83 | 6.46 | Nc1nc(NCc2ccc(Oc3ccccc3)cc2)nc(-c2ccccc2CO)n1 [Compound 59, (2-(4-Amino-6-((4-phenoxybenzyl)amino)-1,3,5-triazin-2-yl)-phenyl)methanol] | –
21 | 0.62 | 15.5 | Nc1nc(NCCCCc2ccc(Oc3ccccc3)cc2)nc(-c2ccccc2CO)n1 [Compound 66, (2-(4-Amino-6-((4-(4-phenoxyphenyl)butyl)amino)-1,3,5-triazin-2-yl)phenyl)methanol] | –
22 | 0.56 | 17.4 | Nc1nc(NCc2ccccc2)nc(-c2ccc(Cl)cc2CO)n1 [Compound 26, (2-(4-Amino-6-(benzylamino)-1,3,5-triazin-2-yl)-5-chlorophenyl)methanol] | –
23 | 0.95 | 7.24 | Nc1nc(NCCc2ccccc2)nc(-c2cc(Cl)ccc2CO)n1 [Compound 77, (2-(4-Amino-6-(phenethylamino)-1,3,5-triazin-2-yl)-4-chlorophenyl)methanol] | fold increased allosteric activity (log(αβ/KB)) compared to 1 [1]: approximately 10 fold; Kb [4]: 19.1 µM; Δ [4]: −0.34; PAM activity at GPR4 [5]: no effect or weak activity only at high concentrations; PAM activity at GPR65 [6]: no effect or weak activity only at high concentrations; agonist activity at 5-HT2B receptors [8]: no agonist activity; off-target agonist activity at human GPCRome [2]: agonist activity at an atypical chemokine receptor 3 (ACKR3); agonist type at ACKR3 [9]: full agonist activities
24 | −0.70 | 457 | COc1ccc(CNc2nc(N)nc(-c3ccccc3CO)n2)cc1 [Compound 55] | –
25 | 0.81 | 11.5 | Nc1nc(NCCCc2ccc(Oc3ccccc3)cc2)nc(-c2c(F)cccc2CO)n1 [Compound 76, (2-(4-Amino-6-((3-(4-phenoxyphenyl)propyl)amino)-1,3,5-triazin-2-yl)-3-fluorophenyl)methanol] | –
26 | 0.82 | 8.91 | Nc1nc(NCCc2ccc(Oc3ccccc3)cc2)nc(-c2c(F)cccc2CO)n1 [Compound 75, (2-(4-Amino-6-((4-phenoxyphenethyl)amino)-1,3,5-triazin-2-yl)-3-fluorophenyl)methanol] | –
